KCNQ1 inh = inhibitors of human KCNQ1 channel, primary screen, cell-based, thallium flux, high-throughput | AID 2642, 2010 | B-score at 10 µM | actives 1.3% (n = 310,000) | Potassium voltage-gated channel subfamily KQT member 1 (Homo sapiens), P51787 | CHO-K1 KCNQ1, FluxOR thallium flux fluorescence; active compounds read high;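 active means compounds whose thallium flux B-score, printed positive for inhibition, exceeds three library SD while starting fluorescence stays within three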;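 further: channel opened by potassium depolarization with thallium stimulus after 20 min compound exposure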
hERG protect = hERG rescue from dofetilide block, primary screen, cell-based, CHO-hERG, FluxOR thallium flux, dofetilide IC70 | Voltage-gated inwardly rectifying potassium channel KCNH2 (Homo sapiens), Q12809 | dofetilide IC70 present | activation (rescue from dofetilide block), less the hit threshold, % at 10 µM | actives 0.51% (n = 310,000) | AID 1511, 2009;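 active means activation above the mean of controls blocked by dofetilide plus 5 SD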;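 further: thallium influx through hERG after potassium depolarization seen as dye fluorescence rise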
KCNQ1 act = potentiators or activators of KCNQ1 channel, primary screen, cell-based, thallium flux, high-throughput. Potassium voltage-gated channel subfamily KQT member 1 (Homo sapiens), P51787. CHO-K1 KCNQ1, thallium flux FluxOR fluorescence; active compounds read high. B-score at 10 µM. actives 0.35% (n = 310,000);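 active means fluorescence ratio B-score, a plate-corrected score, at least three library SD, with initial intensity B-score within 5 SD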
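Assay system: stable KCNQ1 CHO-K1 line; medium: assay buffer, equal DMSO in all wells; timing: 90 min dye loading and 20 min compound exposure, both at room temperature; technique: kinetic FluxOR thallium fluorescence, 10-s 1-Hz baseline, 110-s post-stimulus read; read-out basis: B score of baseline-normalized fluorescence ratio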
Kir21 inh = inhibitors of mouse Kir2.1 inward-rectifier potassium channel; Inward rectifier potassium channel 2 (Mus musculus), P35561; HEK293-Kir2.1, FluxOR thallium flux fluorescence; active compounds read low; B-score at 10 µM; actives 0.85% (n = 310,000); AID 1672, 2009;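 active means fluorescence ratio B-score at or below minus 3 SD of library scores, with starting-brightness B-score within 2 SD, cut at about -4.2 in these data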;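 further: channel flux triggered by added potassium and thallium sulfate stimulus; B-score of peak minus minimum fluorescence over baseline after thallium stimulus; more negative B-score means stronger Kir2.1 block with less thallium influx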
Target sequence (P35561 whole entry, looked up): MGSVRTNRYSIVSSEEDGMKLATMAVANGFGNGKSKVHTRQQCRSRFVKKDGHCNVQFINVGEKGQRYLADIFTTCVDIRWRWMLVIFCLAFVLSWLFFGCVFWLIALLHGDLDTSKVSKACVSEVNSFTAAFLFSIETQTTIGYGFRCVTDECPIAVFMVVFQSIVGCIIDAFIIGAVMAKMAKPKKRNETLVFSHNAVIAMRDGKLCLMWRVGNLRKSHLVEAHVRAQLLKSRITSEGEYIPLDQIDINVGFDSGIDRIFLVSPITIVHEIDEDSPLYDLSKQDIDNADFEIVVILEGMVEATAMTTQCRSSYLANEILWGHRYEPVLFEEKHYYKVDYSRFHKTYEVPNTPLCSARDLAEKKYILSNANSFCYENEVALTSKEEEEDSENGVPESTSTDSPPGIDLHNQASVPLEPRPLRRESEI
KCNK9 block = KCNK9 potassium channel inhibitors, primary screen, HEK293 cells, thallium flux; B-score at 10 µM; actives 1.2% (n = 310,000); AID 488922, 2010; FluxOR thallium flux fluorescence; active compounds read low; Potassium channel subfamily K member 9 (Homo sapiens), Q9NPC2;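 active means ratio B-score over 3 SD below the library mean, with starting fluorescence within 5 SD of its mean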;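 further: negative B-score means less thallium flux so channel inhibition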
KCNK3 block = human KCNK3 channel inhibitors, primary screen, CHO cells, FluxOR thallium flux, B-score; FluxOR fluorescence; active compounds read low; B-score at 10 µM; actives 0.84% (n = 340,000);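 active means B-score under library mean minus 4 SD, starting fluorescence ratio at most library mean plus 5 SD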;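 further: more negative B-score means stronger inhibition of thallium flux through KCNK3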
KCNK9 block conf = KCNK9 potassium channel inhibitors, confirmation, HEK293 cells, thallium flux, duplicate. inhibition, % at 10 µM. actives 43% (n = 4,900). FluxOR thallium flux fluorescence. shares compounds with KCNK9 block;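 active means thallium signal inhibited by more than 5 SD of the compound-free buffer control wells, on both duplicate plates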;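 further: 0% = assay buffer control wells without compound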
Kir2-1 spec = mouse Kir2.1 channel inhibition, confirmation, selectivity assay for KCNK9 modulator project, cell-based, HEK293, thallium flux; shares compounds with KCNK9 block; Kir2.1 cells, FluxOR thallium flux fluorescence; inhibition, % at 10 µM; actives 4% (n = 4,900);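 active means thallium signal drop more than 5 SD beyond the mean of the no-compound control wells, seen in both duplicate plates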;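 further: signal is fluorescence rise after thallium addition divided by baseline fluorescence; plate controls were assay buffer only for no effect and full block by chlorpromazine control for full effect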
KCNK9 uninduced = thallium flux in non-induced HEK293 cells, confirmation, counter-screen for KCNK9 inhibitor project, cell-based, second counter screen, non-induced KCNK9-HEK293; FluxOR thallium flux; actives 40% (n = 4,900); inhibition, % at 10 µM; shares compounds with KCNK9 block; AID 492997, 2010;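 active means thallium signal drop beyond 5 SD of the untreated control mean, on both duplicate plates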;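 further: plate controls were buffer only IC0 wells for no effect and SID17386958 at its maximal inhibitory level for full effect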
The depositor's hits bear a star; i = inactive; / = not tested or not shown. The list is not random: actives were taken first. Their share in the collection is about 3.8%.

SMILES	KCNQ1 inh	hERG protect	KCNQ1 act	Kir21 inh	KCNK9 block	KCNK3 block	KCNK9 block conf	Kir2-1 spec	KCNK9 uninduced
COc1cc(Cl)ccc1OCc1cc(C(=O)NCC(C)c2ccccc2)no1 (stereo not given)	i	-8.4	i	0.1	i	i	i	i	i
CCNc1nc2nonc2nc1NCC	i	-3.0	i	0.58	i	i	/	/	/
CCOP(=O)(OCC)c1nc(-c2ccccc2)oc1NCc1ccccc1	i	-19.0	i	-1.52	i	i	/	/	/
CC(=O)c1c(C(C)=O)c(C)n(-c2cccc([N+](=O)[O-])c2)c1C	i	-2.2	i	-1.07	i	i	/	/	/
Cc1ccc(SCc2ccc(C(=O)Nc3ccccc3C(=O)NC(C)C)cc2)cc1	i	-2.2	i	0.38	i	i	/	/	/
O=[N+]([O-])c1ccc(CSc2nnc(SCc3ccc(Cl)cc3)s2)cc1	i	0.5	i	-0.49	-9.31*	i	45.0%*	i	45.5%*
O=C(O)c1ccc(S(=O)(=O)N2CCCc3ccccc32)cc1	i	-2.6	i	0.05	i	i	/	/	/
COc1cccc(C(=O)Nc2ccc(C(=O)O)cc2)c1	i	-12.5	i	-1.41	i	i	/	/	/
O=C(C/C=N/OCc1ccccc1F)c1cnc(-c2ccc(Cl)cc2)s1	i	-8.2	i	0.04	i	i	i	i	i
O=[N+]([O-])c1cc(NCCO)c(N2CCCCCC2)c2nonc12	i	-7.2	i	2.19	i	i	/	/	/
CCCc1cc(=O)[nH]c2nnc(SCC(=O)NC3CCCCC3)n12	i	-8.3	i	1.33	i	i	/	/	/
CC(C)(C)n1nnnc1C(c1ccc(Cl)cc1)N(Cc1cccnc1)Cc1ccco1 (stereo not given)	6*	-10.0	i	-1.28	-14.4*	-10.1*	52.0%*	i	39.0%*
CC(C)CCNC(=O)c1onc(CSc2ccc(Cl)cc2)c1C(=O)NCCC(C)C	i	-13.9	i	1.02	i	i	i	i	i
CC(C)(CO)NCc1ccccc1OCC(=O)Nc1ccccc1	i	-0.6	i	-0.12	i	i	/	/	/
Cc1ccc(/C=N/NC(=O)CSc2nc3ccccc3n2Cc2ccc(Cl)cc2)o1	i	-11.4	i	1.44	-21.2*	i	62.5%*	i	50.5%*
Oc1cccc(NC(=S)Nc2cccnc2)c1	i	-4.1	i	-0.04	i	i	/	/	/
CCOc1ccccc1C(=O)Nc1cc(Cl)ccc1O	i	-11.9	i	1.97	-11.8*	i	52.5%*	i	36.0%*
CC(C)c1ccc(OC(=O)c2cccc(S(=O)(=O)N3CCN(C)CC3)c2)cc1	i	-15.1	i	-0.65	i	i	i	i	i
CCOC(=O)[C@@H]1[C@H]2COc3ccccc3[C@@H]2N2C(=O)N(c3ccc(C(F)(F)F)cc3)C(=O)[C@@]12C	/	/	/	/	/	i	/	/	/
Cc1sc(NC(=O)COc2ccccc2)c(C#N)c1-c1ccccc1	i	-4.9	i	-2.6	i	i	/	/	/
NC(=O)NC(=O)COC(=O)c1ccc(OC(F)F)cc1	i	-3.6	i	0.73	i	i	/	/	/
CCOC(=O)c1c(C)[nH]c(N=Nc2ccccc2C)c1C	i	-7.3	i	1.14	-9.37*	i	51.5%*	i	i
CNc1snc(C)c1C(=O)OC(C)C(=O)NCc1ccccc1 (stereo not given)	/	/	/	/	/	i	/	/	/
CCN(C(=O)CSc1ncccc1C(=O)Oc1cccc([N+](=O)[O-])c1)c1cccc(C)c1	i	-7.8	i	0.7	-18.6*	i	52.0%*	i	28.0%*
COc1ccc([N+](=O)[O-])cc1NC(=O)C(C)Sc1nc(-c2ccccc2)cs1 (stereo not given)	i	-13.0	i	-1.55	-8.13*	i	i	i	31.0%*
SMILES	KCNQ1 inh	hERG protect	KCNQ1 act	Kir21 inh	KCNK9 block	KCNK3 block	KCNK9 block conf	Kir2-1 spec	KCNK9 uninduced
CCOC(=O)c1c(C)[nH]c(C)c1C(=O)CSc1nc2ccccc2n1CCC#N	i	-10.8	i	-0.39	i	i	/	/	/
COc1ccc(CCn2ccc(O)c(Cc3c(F)cccc3Cl)c2=O)cc1OC	i	-4.0	i	-1.38	i	i	/	/	/
Cc1ccc(-c2cccc(C(=O)NCc3ccccc3)n2)c2ccccc12	i	-13.2	i	0.83	i	i	i	i	i
COc1cc(/C=N/N2C(=O)c3ccccc3NC2(C)c2cccc([N+](=O)[O-])c2)cc(Br)c1O (stereo not given)	i	-16.3	i	1.52	-13.8*	i	56.5%*	i	46.0%*
Nc1c(Cl)cc(C2=NCCn3nc4cc(C(F)(F)F)ccc4c32)cc1Cl	i	-5.4	8*	0.51	-13.1*	i	58.5%*	i	i
CCOC(=O)C1=C(C)N=c2s/c(=C\c3cccc(OCC(=O)O)c3)c(=O)n2C1c1ccccc1 (stereo not given)	i	-10.1	i	-0.89	i	i	/	/	/
CC(C)(C)n1nnnc1C(c1ccc(C(F)(F)F)cc1)N(Cc1ccc(F)cc1)Cc1ccco1 (stereo not given)	i	-4.7	i	1.17	-10.5*	i	41.5%*	i	31.0%*
